Reference: ChEMBL document CHEMBL1629544, “Inhibitors of strand transfer that prevent integration and inhibit human T-cell leukemia virus type 1 early replication” (Antimicrob Agents Chemother, 2008)
The source made the active and inactive calls. The calls are words filed in the database; no cut-off is given here.

Legend:
[1] = system: Human T-cell leukemia virus type I; experiment: Antiviral activity against HTLV-1 infected in PBMC cells cocultured with irradiated HTLV-1 positive MT2 cells assessed as decrease in […] load at 50 uM after 7 days by RT-PCR; type: functional, organism-based
Outline: (§1)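 Donor PBMCs were cocultured 5:1 with 60 Gy-irradiated MT2 cells plus IL-2, with compound (DMSO) at 0, 50 or 100 μM, redosed at half concentration on days 4, 7 and 10. DNA was extracted on day 7. Real-time quantitative PCR for tax with albumin normalization used 250 ng DNA per reaction, in triplicate. The untreated load was set to 100 units.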

PBMC [2] = experiment: Growth inhibition of human PBMC cells cocultured with irradiated HTLV-1 positive MT2 cells at 50 uM after 7 days; type: functional, cell-based
Outline: (§2)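 PBMCs from HTLV-1-seronegative donors (Ficoll separation) were cocultured 5:1 with 60 Gy-irradiated HTLV-1-positive MT2 cells in RPMI 1640 with 100 U/ml IL-2. Compounds in DMSO were added at onset at final 0, 50, 100 or 250 μM, then at half the initial concentration on days 4, 7 and 10. Cells were counted on days 7, 14 and 21.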

PBMC [3] = experiment: Growth inhibition of human PBMC cells cocultured with irradiated HTLV-1 positive MT2 cells at 250 uM after 21 days; type: functional, cell-based; outline: as §2
PBMC [4] = experiment: Growth inhibition of human PBMC cells cocultured with irradiated HTLV-1 positive MT2 cells at 100 uM after 14 days; type: functional, cell-based; outline: as §2
PBMC [5] = experiment: Growth inhibition of human PBMC cells cocultured with irradiated HTLV-1 positive MT2 cells at 50 uM after 21 days; type: functional, cell-based; outline: as §2
PBMC [6] = experiment: Growth inhibition of human PBMC cells cocultured with irradiated HTLV-1 positive MT2 cells at 100 uM after 7 days; type: functional, cell-based; outline: as §2
PBMC [7] = experiment: Growth inhibition of human PBMC cells cocultured with irradiated HTLV-1 positive MT2 cells at 250 uM after 7 days; type: functional, cell-based; outline: as §2
[8] = system: Human T-cell leukemia virus type I; experiment: Antiviral activity against HTLV-1 infected in PBMC cells cocultured with irradiated HTLV-1 positive MT2 cells assessed as decrease in […] load 100 uM after 7 days by RT-PCR; type: functional, organism-based; outline: as §1
[9] = system: Human T-cell leukemia virus type I; experiment: Antiviral activity against HTLV-1 infected in PBMC cells cocultured with irradiated HTLV-1 positive MT2 cells assessed as decrease in […] load by RT-PCR; type: functional, organism-based; outline: as §1
PBMC [10] = experiment: Growth inhibition of human PBMC cells cocultured with irradiated HTLV-1 positive MT2 cells at 50 uM after 14 days; type: functional, cell-based; outline: as §2
PBMC [11] = experiment: Growth inhibition of human PBMC cells cocultured with irradiated HTLV-1 positive MT2 cells at 250 uM after 14 days; type: functional, cell-based; outline: as §2
PBMC [12] = experiment: Growth inhibition of human PBMC cells cocultured with irradiated HTLV-1 positive MT2 cells at 100 uM after 21 days; type: functional, cell-based; outline: as §2
PBMC [13] = experiment: Inhibition of HTLV-1 integrase strand transfer activity in PBMC cells at 50 uM measured on day 21; type: cell-based; details: Human T-cell leukemia virus type I
PBMC [14] = experiment: Inhibition of HTLV-1 integrase strand transfer activity in PBMC cells at 100 uM measured on day 21; type: cell-based; details: Human T-cell leukemia virus type I
[15] = Cytotoxic activity against human PBMC cells; type: cell-based
Outline: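 Fresh uninfected PBMCs were cultured with various inhibitor concentrations, including 250, 500 and 1,000 μM, in three experiments per concentration. Cell viability was measured to derive CC50.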

[16] = Inhibition of HTLV-1 integrase strand transfer activity; set-up: species or system Human T-cell leukemia virus type I
Outline: (§3)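 Recombinant HTLV-1 integrase, expressed in E. coli BL21(DE3) and Ni-NTA purified. Donor was a 3′-recessed double-strand 54-bp HTLV-1 3′ LTR with synthetic target DNA, 1 pmol each oligonucleotide. Buffer: 25 mM HEPES pH 7.4, 10 mM β-mercaptoethanol, 10% glycerol, 7.5 mM MnCl₂. Incubated 60 min at 37°C. Products quantified by fluorescent PCR peak intensity, in triplicate; approximate IC50 by linear regression.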

[17] = system: Human T-cell leukemia virus type I; experiment: Inhibition of HTLV-1 integrase strand transfer activity at 10 uM; outline: as §3
[18] = system: Human T-cell leukemia virus type I; experiment: Inhibition of HTLV-1 integrase strand transfer activity at 2 uM; outline: as §3
[19] = system: Human T-cell leukemia virus type I; experiment: Inhibition of HTLV-1 integrase strand transfer activity at 5 uM; outline: as §3

Row | IC50 [16] [µM] | inhibition [17] | inhibition [18] | inhibition [19] | Compound | Activity [1] | inhibition (PBMC [2]) | inhibition (PBMC [3]) | inhibition (PBMC [4]) | inhibition (PBMC [5]) | inhibition (PBMC [6]) | inhibition (PBMC [7]) | Activity [8] | Activity [9] | inhibition (PBMC [10]) | inhibition (PBMC [11]) | inhibition (PBMC [12]) | inhibition (PBMC [13]) | inhibition (PBMC [14]) | CC50 [15] [µM]
1 | – | – | – | – | O=C(O)c1ccc2ccc(/C=C/c3ccc(O)c(O)c3)nc2c1O | Active | Active | Active | Active | Active | Active | Active | Active | Active | Active | Active | Active | – | – | –
2 | – | – | – | – | O=C(O)C(=O)CC(=O)c1cccn1Cc1ccc(F)cc1 | – | Active | Active | Active | Active | Active | Active | – | – | Active | Active | Active | Active | Active | 520
3 | – | – | – | – | O=C(O)c1ccc2ccc(/C=C/c3cc(O)c(O)c(O)c3)nc2c1O | – | – | – | – | – | – | – | – | – | – | – | – | – | – | 10.7
4 | 5.2 | Active | Active | Active | COc1cc(/C=C/c2ccc3ccc(C(=O)O)c(O)c3n2)cc(O)c1O | – | Active | Active | Active | Active | Active | Active | – | – | Active | Active | Active | – | – | –
5 | 7.2 | Active | Active | Active | COc1cc(/C=C/c2ccc3ccc(C(=O)O)c(O)c3n2)cc(OC)c1O | – | Active | Active | Active | Active | Active | Active | – | – | Active | Active | Active | – | – | –
6 | – | – | – | – | O=C(O)C(=O)CC(=O)c1cccc(Cc2ccccc2)c1 | Active | Active | Active | Active | Active | Active | Active | Active | Active | Active | Active | Active | – | – | 220
